# MC4R ag barr = MC4R agonists recruiting beta-arrestin, primary screen, cell-based, luminescence, agonist arm of biased-ligand search | U2OS MC4R beta-arrestin complementation; percent of melanotan II response, DMSO zero | activation, % at 8.9 µM | 360,000 compounds, 0.98% hits | AID 540308, 2011;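 active = activation above a per-plate cutoff, the mean activation of sample wells on that plate plus 3 SD, cut at about 8% in these data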
# Target sequence (P32245 whole entry, looked up): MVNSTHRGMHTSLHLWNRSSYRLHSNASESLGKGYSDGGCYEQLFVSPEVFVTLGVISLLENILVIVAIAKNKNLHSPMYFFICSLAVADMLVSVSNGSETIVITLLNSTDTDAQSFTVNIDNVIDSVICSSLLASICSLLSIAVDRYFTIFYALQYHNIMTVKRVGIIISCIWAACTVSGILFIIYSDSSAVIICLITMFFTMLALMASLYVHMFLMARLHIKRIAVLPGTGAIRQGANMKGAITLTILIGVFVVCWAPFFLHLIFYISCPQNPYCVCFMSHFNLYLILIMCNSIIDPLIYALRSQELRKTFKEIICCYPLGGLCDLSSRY
# AI-2 QS modul = Vibrio harveyi AI-2 quorum sensing modulators, primary screen, JMH597 strain, luminescence/OD600 ratio | Vibrio harveyi JMH597 AI-2 luminescence/OD600 ratio, 9 h; hits give low values; strain lacks LuxN and CqsS sensors; 0 = neutral-control median | activity change, % at 7.5 µM | 300,000 compounds, 0.4% hits | AID 2094, 2009; in the data active = activity change below about -75%, passing the limit was not always enough;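 note: luminescence divided by OD600 gain over 9 h not by final OD600 alone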
# NTR1 ag = agonists of human NTR1, primary screen, imaging, U2OS cells, beta-arrestin-GFP, high content | Neurotensin receptor type 1 (Homo sapiens), P30989 | NTR1-U2OS beta-arrestin-GFP spot imaging, agonist mode | activation, % at 20 µM | 330,000 compounds, 0.17% hits | AID 493036, 2011;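 active = activation at or above 40% of the spot to cytoplasm intensity ratio, with at least 20 cells analyzed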;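 note: 0% = DMSO without peptide and 100% = 100 nM NTR1 peptide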
# MC4R antagonist = MC4R antagonists of cAMP signaling, primary screen, cell-based, TR-FRET, antagonist arm of biased-ligand search | AID 540295, 2011 | MC4R-expressing cells, MTII-stimulated cAMP, LANCE TR-FRET | 360,000 compounds, 0.48% hits | inhibition, % at 6.5 µM;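 active = inhibition above its plate's cutoff, the mean of tested wells on that plate plus 3 SD, cut at about 29% in these data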;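 note: 0% = Melanotan II alone and 100% = Melanotan II plus saturating MCL0020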
#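 material = U2OS cells stably expressing human melanocortin 4 receptor (MC4R) | also added = Melanotan II challenge | dosing = single nominal compound dose of 6.5 µM | detection = TR-FRET with Eu-cAMP and labeled anti-cAMP, 671 nm | replication = singlicate | timing = compound 30 min, challenge 1 h, detection 1 h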
# MC4R barr ag = MC4R beta-arrestin agonists, retest, confirmation, cell-based, luminescence, U2OS | shares compounds with MC4R ag barr | U2OS MC4R beta-arrestin recruitment; scaled DMSO 0%, Melanotan II 100% | activation, % at 8.9 µM | 2,400 compounds, 31% hits | AID 602192, 2012;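 active = mean activation across replicates above the hit cutoff set in the earlier primary screen, cut at about 8% in these data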
# MOR-DOR barr ag = agonists of MOR-DOR heterodimerization, counter-screen for MC4R biased agonist project, cell-based, luminescence | shares compounds with MC4R ag barr | U2OS PathHunter beta-arrestin, beta-gal luminescence; percent of deltorphin B response, DMSO zero | activation, % at 9.2 µM | 2,400 compounds, 5.8% hits;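 active = mean activation across replicates exceeds the hit threshold derived in the earlier primary screen, cut at about 18% in these data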;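 note: 100% = deltorphin B at 0.9 µM final and 0% = DMSO alone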
# * marks the source's active call; other numbers are inactive results; nt = no result given. Only some compounds are listed: those with a hit (about 1.8% of all), similar ones and a draw of the others.
SMILES,MC4R ag barr,AI-2 QS modul,NTR1 ag,MC4R antagonist,MC4R barr ag,MOR-DOR barr ag
CCCN(CC(=O)Nc1ccccc1OC)C(=O)Cn1c(=O)oc2ccccc21,-1.6,nt,nt,4.2,nt,nt
O=C(Cn1cc(C(F)(F)F)ccc1=O)N/N=C/c1ccc(Cl)c(Cl)c1,13.3*,-52.1,-0.3,18.8,-1.0,9.2
O=C(Nc1ccc(Oc2ccccc2)cc1)C1CCCN(c2ncccn2)C1 (stereo not given),9.9*,7.6,5.0,4.0,0.3,2.6
COc1ccc(-c2n[nH]c(=S)n2/N=C/C=C/c2ccccc2OC)cc1,11.2*,9.9,6.0,-4.3,-1.1,7.4
C[C@@H]1NS(=O)(=O)[C@H]2C[C@@H]3C=C[C@]2(O3)[C@H]1OC(=O)c1ccc(C(C)(C)C)cc1,0.4,nt,-1.2,-3.1,nt,nt
COc1ccc(/C=C2\COc3ccccc3C2=O)cc1OC,1.5,12.4,21.9,14.9,nt,nt
O=c1cc(/C=C/c2ccccc2)oc2c1ccc1ccccc12,28.6*,5.6,25.8,6.1,16.0*,4.4
O=C(c1ccccc1[N+](=O)[O-])N1CCN(c2ccc(N3CCOCC3)nn2)CC1,1.4,9.2,-0.7,16.1,nt,nt
Cc1ccc(C(=O)Nc2nc(=O)n(C(=O)C3CC3)s2)cc1,0.6,16.8,0.9,14.4,nt,nt
C#CCN1C(=O)S/C(=C\c2ccc(N3CCOCC3)cc2C)C1=O,11.3*,10.7,-1.0,6.0,-2.7,3.1
CCc1ccc(CN(C)C(=O)C2=CC=CN3CCS(=O)(=O)N=C23)cc1,-4.5,nt,1.0,0.4,nt,nt
Cc1ccccc1CN1CCC(n2nccc2NC(=O)CCOc2ccccc2)CC1,-0.2,50.8,0.8,2.6,nt,nt
CCOc1ccc(NC(=O)CSCC(=O)O)cc1,-1.3,11.8,-0.4,-1.7,nt,nt
CCOC(=O)Cn1c(=NC(=O)c2nc3ccccc3s2)sc2cc(S(N)(=O)=O)ccc21,11.5*,24.5,28.9,28.3,1.2,2.9
COc1ccc(CN2CCn3ncc(C(=O)Nc4cc(C)cc(C)c4)c3C2=O)cc1,31.7*,14.9,5.7,5.2,-0.1,9.9
O=C(N/N=C/c1ccc(F)cc1)c1cc(-c2ccccn2)nc2ccccc12,15.5*,nt,9.3,0.3,-0.1,11.4
CCCCCCCCC[n+]1cccc2c3ccccc3ccc21,12.8*,0.8,8.7,-12.4,8.4*,6.8
NC(=O)COc1ccc2cc(-c3ccccc3)c(=O)oc2c1,-1.5,21.5,-1.2,8.2,nt,nt
O=[N+]([O-])c1cc(C(F)(F)F)ccc1NCCc1c[nH]c2ccc(O)cc12,14.8*,22.4,19.1,0.2,4.3,4.9
O=C(NC(=S)Nc1ccccc1O)c1ccc(-c2ccc(Cl)cc2)o1,30.5*,-3.6,0.8,1.9,2.0,9.6
O=C(Nc1ccc2c(c1)OCO2)c1nn(-c2ccccc2)c(=O)c2ccccc12,10.7*,29.6,-1.9,5.9,-2.1,2.8
Cc1ccc(NC(=O)CSc2nc(-c3ccco3)cc(C(F)(F)F)n2)cc1C,24.5*,16.6,-0.5,-20.5,3.8,3.6
COC(=O)c1cc2n(n1)CCN(Cc1ccc(OC)cc1)C2=O,-1.0,15.0,1.0,0.8,nt,nt
COc1ccc(CNC(=S)Nc2ccc(-c3ccccc3)cc2)cc1,12.6*,24.9,4.4,-4.3,4.5,7.7
OCCC1CN(Cc2cccn2-c2ccccn2)CCN1C1CCCC1 (stereo not given),-1.8,10.7,0.5,0.9,nt,nt
SMILES,MC4R ag barr,AI-2 QS modul,NTR1 ag,MC4R antagonist,MC4R barr ag,MOR-DOR barr ag
O=C(N/N=C/c1ccccc1O)c1ccncc1,-0.9,5.4,1.6,-2.9,nt,nt
CCCn1nnnc1COc1ccc(C(N)=O)cc1,-1.3,4.7,2.6,8.8,nt,nt
CCN(CC)S(=O)(=O)c1ccc(C)c(NC(=O)CSc2ncc(C(F)(F)F)cc2Cl)c1,9.8*,29.3,1.0,12.6,6.1,3.9
O=C(CSc1ncnc2nc[nH]c12)Nc1nnc(SCc2ccc(Cl)c(Cl)c2)s1,16.2*,26.1,-1.2,14.5,5.8,2.2
O=C(NC(=S)NCCC1=CCCCC1)c1ccc(Br)o1,0.1,44.1,8.2,-0.2,nt,nt
O=S(=O)(CC(CN1CCOCC1)N1CCOCC1)c1ccccc1 (stereo not given),9.6*,15.4,-0.8,3.4,1.5,1.6
CN1C(=O)/C(=C/c2cc3c(cc2Br)OCO3)NC1=S,10.9*,4.0,4.3,-13.4,0.1,3.2
O=C(Nc1ccc(-c2nc3c(ccc4ccccc43)o2)cc1)c1ccco1,15.3*,-3.3,4.2,2.8,4.0,6.4
O=C(Nc1ccc(C(O)(C(F)(F)F)C(F)(F)F)cc1)c1ccc(Cl)c([N+](=O)[O-])c1,14.3*,12.0,13.4,-3.1,14.6*,9.7
COc1ccc(C(CCNCc2ccc(OC(C)C)cc2)c2ccccc2OC)cc1 (stereo not given),12.6*,27.4,25.3,9.4,15.1*,25.4*
COc1cc2c(-c3ccc(O)cc3)nc3c(c(C)nn3-c3ccccc3)c2cc1OC,10.1*,nt,nt,3.2,2.2,1.9
O=C(Cc1ccc(Cl)cc1)N/N=C/c1ccc(O)c(O)c1,-1.5,nt,nt,8.0,nt,nt
Cn1c(SCC(=O)Nc2cccc(Br)c2)nnc1-c1cc2ccccc2o1,10.9*,4.7,1.0,3.0,2.3,1.4
CO/N=C(\c1nonc1N)N1CCN(c2ccc([N+](=O)[O-])cc2Cl)CC1,-0.9,14.4,4.5,8.8,nt,nt
NC(=O)c1ccc(N2CCNC(=O)C2)c([N+](=O)[O-])c1,0.8,16.3,-1.1,12.3,nt,nt
Cc1cc2nccc(-c3ccc(F)cc3)n2n1,0.5,13.0,-0.5,15.8,nt,nt
O=C(c1ccccc1)N1N=C(c2ccccc2)CC1c1ccccc1O (stereo not given),17.3*,30.0,10.6,7.0,11.2*,11.2
CCOc1cc(/C=N\NC(=O)c2ccc(NC(=O)C(C)(C)C)cc2)ccc1OC(=O)c1cccc(C)c1,18.3*,10.5,4.3,4.4,4.4,4.7
COc1ccc(NC(=O)c2cc([N+](=O)[O-])ccc2NC(=O)CNCc2ccccn2)c(OC)c1,13.0*,14.9,-1.8,1.8,13.4*,6.3
CCCN(Cc1nnc(-c2cccs2)o1)C(=O)CN1C(=O)NC2(CCC(C)CC2)C1=O (stereo not given),-0.5,nt,7.4,6.6,nt,nt
CCOC(=O)[C@@H]1[C@H]2COc3ccc(Br)cc3[C@H]2N2C(=O)N(c3ccc(F)cc3)C(=O)[C@@]12C,-0.9,10.4,11.5,3.9,nt,nt

# Bioassay records deposited in PubChem by several laboratories.
